ChEMBL document CHEMBL4689842, “EUbOPEN Chemogenomics Library wave 1” (2021)

System: U2OS
Assay: Multiplex assay against U2OS
Assay type: toxicity, cell-based
Settings: human
Method in brief: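 Values for tubulin, mitochondrial-mass and membrane-permeability phenotypes are per cents of cells with healthy nuclei. These cells were identified by CellPathfinder machine-learning gating of live cells that had been stained at seeding with Hoechst33342, BioTracker Green Microtubule Cytoskeleton Dye, MitoTracker Red and Annexin V Alexa Fluor 680 and imaged on a CQ1 microscope at 37°C and 5% CO2 after compound addition. The gating first set Hoechst high-intensity objects apart from normal cells, then split normal cells into healthy, pyknosed or fragmented nuclei, and pyknosed cells into mitotic or apoptotic.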

[1] = 12 h, 1 µM, compound concentration 1 uM, replicate 1
[2] = 12 h, 1 µM, compound concentration 1 uM, replicate 2
[3] = 12 h, 10 µM, compound concentration 10 uM, replicate 1
[4] = 12 h, 10 µM, compound concentration 10 uM, replicate 2
[5] = 24 h, 1 µM, compound concentration 1 uM, replicate 1
[6] = 24 h, 1 µM, compound concentration 1 uM, replicate 2
[7] = 24 h, 10 µM, compound concentration 10 uM, replicate 1
[8] = 24 h, 10 µM, compound concentration 10 uM, replicate 2

CCN1CCN(c2ccc(Nc3cc(N(C)C(=O)Nc4c(Cl)c(OC)cc(OC)c4Cl)ncn3)cc2)CC1 [INFIGRATINIB]
Population Apoptotic (%) [1]: 33%
Population Fragmented Nuclei (%) [1]: 15%
Population Healthy Nuclei (%) [1]: 60%
Population Hoechst High Intensity Objects (%) [1]: 4%
Population Membrane Permeable-Phenotype (%) [1]: 20%
Population Mitochondria Different-Phenotype (%) [1]: 38%
Population Mitotic Cells (%) [1]: 66%
Population Normal (%) [1]: 95%
Population Pyknosed Nuclei (%) [1]: 24%
Population Tubulin-Different-Phenotype (%) [1]: 71%
Total Cell Count [1]: 142
Population Apoptotic (%) [2]: 40%
Population Fragmented Nuclei (%) [2]: 26%
Population Healthy Nuclei (%) [2]: 51%
Population Hoechst High Intensity Objects (%) [2]: 10%
Population Membrane Permeable-Phenotype (%) [2]: 21%
Population Mitochondria Different-Phenotype (%) [2]: 55%
Population Mitotic Cells (%) [2]: 59%
Population Normal (%) [2]: 89%
Population Pyknosed Nuclei (%) [2]: 21%
Population Tubulin-Different-Phenotype (%) [2]: 55%
Total Cell Count [2]: 127
Population Apoptotic (%) [3]: 50%
Population Fragmented Nuclei (%) [3]: 4%
Population Healthy Nuclei (%) [3]: 87%
Population Hoechst High Intensity Objects (%) [3]: 6%
Population Membrane Permeable-Phenotype (%) [3]: 11%
Population Mitochondria Different-Phenotype (%) [3]: 17%
Population Mitotic Cells (%) [3]: 50%
Population Normal (%) [3]: 93%
Population Pyknosed Nuclei (%) [3]: 7%
Population Tubulin-Different-Phenotype (%) [3]: 18%
Total Cell Count [3]: 198
Population Apoptotic (%) [4]: 16%
Population Fragmented Nuclei (%) [4]: 7%
Population Hoechst High Intensity Objects (%) [4]: 13%
Population Mitochondria Different-Phenotype (%) [4]: 18%
Population Mitotic Cells (%) [4]: 83%
Population Normal (%) [4]: 86%
Population Pyknosed Nuclei (%) [4]: 5%
Population Tubulin-Different-Phenotype (%) [4]: 13%
Total Cell Count [4]: 86
Population Apoptotic (%) [5]: 49%
Population Fragmented Nuclei (%) [5]: 16%
Population Healthy Nuclei (%) [5]: 44%
Population Hoechst High Intensity Objects (%) [5]: 8%
Population Membrane Permeable-Phenotype (%) [5]: 30%
Population Mitochondria Different-Phenotype (%) [5]: 63%
Population Mitotic Cells (%) [5]: 50%
Population Normal (%) [5]: 91%
Population Pyknosed Nuclei (%) [5]: 38%
Population Tubulin-Different-Phenotype (%) [5]: 81%
Total Cell Count [5]: 192
Population Apoptotic (%) [6]: 70%
Population Fragmented Nuclei (%) [6]: 30%
Population Healthy Nuclei (%) [6]: 39%
Population Hoechst High Intensity Objects (%) [6]: 14%
Population Membrane Permeable-Phenotype (%) [6]: 19%
Population Mitochondria Different-Phenotype (%) [6]: 78%
Population Mitotic Cells (%) [6]: 29%
Population Normal (%) [6]: 85%
Population Pyknosed Nuclei (%) [6]: 30%
Population Tubulin-Different-Phenotype (%) [6]: 70%
Total Cell Count [6]: 151
Population Apoptotic (%) [7]: 14%
Population Fragmented Nuclei (%) [7]: 5%
Population Healthy Nuclei (%) [7]: 87%
Population Hoechst High Intensity Objects (%) [7]: 2%
Population Membrane Permeable-Phenotype (%) [7]: 15%
Population Mitochondria Different-Phenotype (%) [7]: 14%
Population Mitotic Cells (%) [7]: 85%
Population Normal (%) [7]: 97%
Population Pyknosed Nuclei (%) [7]: 7%
Population Tubulin-Different-Phenotype (%) [7]: 23%
Total Cell Count [7]: 199
Population Apoptotic (%) [8]: 27%
Population Fragmented Nuclei (%) [8]: 10%
Population Healthy Nuclei (%) [8]: 81%
Population Hoechst High Intensity Objects (%) [8]: 9%
Population Membrane Permeable-Phenotype (%) [8]: 17%
Population Mitochondria Different-Phenotype (%) [8]: 20%
Population Mitotic Cells (%) [8]: 72%
Population Normal (%) [8]: 90%
Population Pyknosed Nuclei (%) [8]: 8%
Population Tubulin-Different-Phenotype (%) [8]: 11%
Total Cell Count [8]: 81
